Our source for the BP and Dose values is ChEMBL document CHEMBL1127688, “Guaiacoxypropanolamine derivatives of capsaicin: a new family of beta-adrenoceptor blockers with intrinsic cardiotonic properties” (J Med Chem, 1994).

In assay [1] the test system is Rattus norvegicus. Kind of assay: Change in blood pressure was tested by inducing ia injection at a dose 0.01 mg/kg in rat. Format: functional. The following applies: route intra-arterial. Summed up:
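Urethane-anaesthetised normotensive Wistar rats; single intra-arterial bolus via the superficial epigastric artery. Read-out is the depressor change in systemic blood pressure in mmHg. Data are means ± SE, n = 8, analysed by ANOVA.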

The test system of assay [2] is Rattus norvegicus. Kind of assay: Minimum dose of iv injection that shows vagus reflex and a heart rate decrease of 50 beats/min in non-vagotomized rats. Format: functional. Summed up: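 Non-vagotomized rats given increasing iv doses. The value is the lowest dose (mg/kg) that elicits a vagus reflex with a heart-rate fall of 50 beats/min. Compounds were scored ineffective if no such response occurred below 3 mg/kg. n = 8.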

Compound `COc1cc(CNC(=O)CCCC/C=C/C(C)C)ccc1O` [CAPSAICIN] gave a BP with Rattus norvegicus [1] of -49.5 mmHg. The Dose with Rattus norvegicus [2] was 1 µg/kg.
In the assay on Rattus norvegicus [1], `CCCCCCCCC(=O)NCc1ccc(O)c(OC)c1` [NONIVAMIDE] came in with a BP of -28.3 mmHg. The compound also returned a Dose in the assay with Rattus norvegicus [2] of 5 µg/kg.
